Source: ChEMBL document CHEMBL5058577, “EUbOPEN Chemogenomics Library 2 (Multiplex)” (2022)

Test system: U2OS
Experiment: Multiplex assay against U2OS
Assay type: toxicity, cell-based
Details: human
Method in brief: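 Values for tubulin, mitochondrial-mass and membrane-permeability phenotypes are per cents of cells with healthy nuclei. These cells were identified by CellPathfinder machine-learning gating of live cells that had been stained at seeding with Hoechst33342, BioTracker Green Microtubule Cytoskeleton Dye, MitoTracker Red and Annexin V Alexa Fluor 680 and imaged on a CQ1 microscope at 37°C and 5% CO2 after compound addition. The gating first set Hoechst high-intensity objects apart from normal cells, then split normal cells into healthy, pyknosed or fragmented nuclei, and pyknosed cells into mitotic or apoptotic.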

[1] = 12 h, 1 µM, compound concentration 1 uM, replicate 1
[2] = 12 h, 1 µM, compound concentration 1 uM, replicate 2
[3] = 12 h, 10 µM, compound concentration 10 uM, replicate 1
[4] = 12 h, 10 µM, compound concentration 10 uM, replicate 2
[5] = 24 h, 1 µM, compound concentration 1 uM, replicate 1
[6] = 24 h, 1 µM, compound concentration 1 uM, replicate 2
[7] = 24 h, 10 µM, compound concentration 10 uM, replicate 1
[8] = 24 h, 10 µM, compound concentration 10 uM, replicate 2
[9] = 48 h, 1 µM, compound concentration 1 uM, replicate 1
[10] = 48 h, 1 µM, compound concentration 1 uM, replicate 2
[11] = 48 h, 10 µM, compound concentration 10 uM, replicate 1
[12] = 48 h, 10 µM, compound concentration 10 uM, replicate 2

CC(C)(C)c1ccc(S(=O)(=O)Nc2ccc(Cl)cc2C(=O)c2cc[n+]([O-])cc2)cc1 [VERCIRNON]
Population Apoptotic (%) [1]: 77%
Population Fragmented Nuclei (%) [1]: 28%
Population Healthy Nuclei (%) [1]: 61%
Population Hoechst High Intensity Objects (%) [1]: 1%
Population Membrane Permeable-Phenotype (%) [1]: 8%
Population Mitochondria Different-Phenotype (%) [1]: 5%
Population Mitotic Cells (%) [1]: 22%
Population Normal (%) [1]: 98%
Population Pyknosed Nuclei (%) [1]: 10%
Population Tubulin-Different-Phenotype (%) [1]: 4%
Total Cell Count [1]: 307
Population Apoptotic (%) [2]: 100%
Population Fragmented Nuclei (%) [2]: 15%
Population Healthy Nuclei (%) [2]: 79%
Population Hoechst High Intensity Objects (%) [2]: 0%
Population Mitochondria Different-Phenotype (%) [2]: 4%
Population Mitotic Cells (%) [2]: 0%
Population Normal (%) [2]: 99%
Population Pyknosed Nuclei (%) [2]: 5%
Population Tubulin-Different-Phenotype (%) [2]: 3%
Total Cell Count [2]: 156
Population Apoptotic (%) [3]: 77%
Population Fragmented Nuclei (%) [3]: 24%
Population Healthy Nuclei (%) [3]: 68%
Population Hoechst High Intensity Objects (%) [3]: 1%
Population Membrane Permeable-Phenotype (%) [3]: 3%
Population Mitochondria Different-Phenotype (%) [3]: 2%
Population Mitotic Cells (%) [3]: 22%
Population Normal (%) [3]: 98%
Population Pyknosed Nuclei (%) [3]: 6%
Population Tubulin-Different-Phenotype (%) [3]: 1%
Total Cell Count [3]: 266
Population Apoptotic (%) [4]: 50%
Population Fragmented Nuclei (%) [4]: 21%
Population Healthy Nuclei (%) [4]: 77%
Population Hoechst High Intensity Objects (%) [4]: 0%
Population Membrane Permeable-Phenotype (%) [4]: 15%
Population Mitotic Cells (%) [4]: 50%
Population Normal (%) [4]: 99%
Population Pyknosed Nuclei (%) [4]: 1%
Population Tubulin-Different-Phenotype (%) [4]: 15%
Total Cell Count [4]: 123
Population Apoptotic (%) [5]: 89%
Population Fragmented Nuclei (%) [5]: 25%
Population Healthy Nuclei (%) [5]: 67%
Population Hoechst High Intensity Objects (%) [5]: 1%
Population Membrane Permeable-Phenotype (%) [5]: 8%
Population Mitochondria Different-Phenotype (%) [5]: 5%
Population Mitotic Cells (%) [5]: 10%
Population Normal (%) [5]: 98%
Population Pyknosed Nuclei (%) [5]: 7%
Population Tubulin-Different-Phenotype (%) [5]: 4%
Total Cell Count [5]: 357
Population Apoptotic (%) [6]: 92%
Population Fragmented Nuclei (%) [6]: 18%
Population Healthy Nuclei (%) [6]: 74%
Population Hoechst High Intensity Objects (%) [6]: 0%
Population Membrane Permeable-Phenotype (%) [6]: 2%
Population Mitochondria Different-Phenotype (%) [6]: 4%
Population Mitotic Cells (%) [6]: 7%
Population Normal (%) [6]: 99%
Population Tubulin-Different-Phenotype (%) [6]: 2%
Total Cell Count [6]: 183
Population Apoptotic (%) [7]: 76%
Population Fragmented Nuclei (%) [7]: 21%
Population Healthy Nuclei (%) [7]: 72%
Population Hoechst High Intensity Objects (%) [7]: 2%
Population Membrane Permeable-Phenotype (%) [7]: 1%
Population Mitochondria Different-Phenotype (%) [7]: 1%
Population Mitotic Cells (%) [7]: 23%
Population Normal (%) [7]: 97%
Population Pyknosed Nuclei (%) [7]: 5%
Population Tubulin-Different-Phenotype (%) [7]: 1%
Total Cell Count [7]: 297
Population Apoptotic (%) [8]: 71%
Population Fragmented Nuclei (%) [8]: 22%
Population Hoechst High Intensity Objects (%) [8]: 1%
Population Membrane Permeable-Phenotype (%) [8]: 13%
Population Mitotic Cells (%) [8]: 28%
Population Normal (%) [8]: 98%
Population Pyknosed Nuclei (%) [8]: 4%
Population Tubulin-Different-Phenotype (%) [8]: 15%
Total Cell Count [8]: 160
Population Apoptotic (%) [9]: 82%
Population Fragmented Nuclei (%) [9]: 19%
Population Healthy Nuclei (%) [9]: 73%
Population Hoechst High Intensity Objects (%) [9]: 3%
Population Membrane Permeable-Phenotype (%) [9]: 5%
Population Mitochondria Different-Phenotype (%) [9]: 3%
Population Mitotic Cells (%) [9]: 17%
Population Normal (%) [9]: 96%
Population Pyknosed Nuclei (%) [9]: 6%
Population Tubulin-Different-Phenotype (%) [9]: 4%
Total Cell Count [9]: 515
Population Apoptotic (%) [10]: 84%
Population Fragmented Nuclei (%) [10]: 15%
Population Healthy Nuclei (%) [10]: 75%
Population Hoechst High Intensity Objects (%) [10]: 4%
Population Membrane Permeable-Phenotype (%) [10]: 7%
Population Mitochondria Different-Phenotype (%) [10]: 2%
Population Mitotic Cells (%) [10]: 15%
Population Normal (%) [10]: 95%
Population Pyknosed Nuclei (%) [10]: 9%
Population Tubulin-Different-Phenotype (%) [10]: 2%
Total Cell Count [10]: 296
Population Apoptotic (%) [11]: 79%
Population Fragmented Nuclei (%) [11]: 18%
Population Healthy Nuclei (%) [11]: 75%
Population Hoechst High Intensity Objects (%) [11]: 1%
Population Membrane Permeable-Phenotype (%) [11]: 2%
Population Mitochondria Different-Phenotype (%) [11]: 1%
Population Mitotic Cells (%) [11]: 20%
Population Normal (%) [11]: 98%
Population Pyknosed Nuclei (%) [11]: 5%
Population Tubulin-Different-Phenotype (%) [11]: 1%
Total Cell Count [11]: 414
Population Apoptotic (%) [12]: 77%
Population Fragmented Nuclei (%) [12]: 26%
Population Healthy Nuclei (%) [12]: 65%
Population Hoechst High Intensity Objects (%) [12]: 2%
Population Membrane Permeable-Phenotype (%) [12]: 8%
Population Mitochondria Different-Phenotype (%) [12]: 5%
Population Mitotic Cells (%) [12]: 22%
Population Normal (%) [12]: 97%
Population Pyknosed Nuclei (%) [12]: 8%
Population Tubulin-Different-Phenotype (%) [12]: 11%
Total Cell Count [12]: 215
